KCNQ1 block: inhibitors of human KCNQ1 channel, primary screen, cell-based, thallium flux, high-throughput; CHO-K1 KCNQ1, FluxOR thallium flux fluorescence; hits give high values; B-score at 10 µM; hit rate 1.3% among 310,000;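 active = compounds whose thallium flux B-score, printed positive for inhibition, exceeds three library SD while starting fluorescence stays within three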;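 note: channel opened by potassium depolarization with thallium stimulus after 20 min compound exposure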
KCNK3 block: human KCNK3 channel inhibitors, primary screen, CHO cells, FluxOR thallium flux, B-score | FluxOR fluorescence; hits give low values | B-score at 10 µM | Potassium channel subfamily K member 3 (Homo sapiens), O14649 | AID 602410, 2012 | hit rate 0.84% among 340,000;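 active = B-score under library mean minus 4 SD, starting fluorescence ratio at most library mean plus 5 SD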;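 note: more negative B-score means stronger inhibition of thallium flux through KCNK3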
Kir21 inh: inhibitors of mouse Kir2.1 inward-rectifier potassium channel; hit rate 0.85% among 310,000; HEK293-Kir2.1, FluxOR thallium flux fluorescence; hits give low values; B-score at 10 µM;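 active = fluorescence ratio B-score at or below minus 3 SD of library scores, with starting-brightness B-score within 2 SD, cut at about -4.2 in these data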;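 note: channel flux triggered by added potassium and thallium sulfate stimulus; B-score of peak minus minimum fluorescence over baseline after thallium stimulus; more negative B-score means stronger Kir2.1 block with less thallium influx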
KCNQ1 act: potentiators or activators of KCNQ1 channel, primary screen, cell-based, thallium flux, high-throughput; Potassium voltage-gated channel subfamily KQT member 1 (Homo sapiens), P51787; CHO-K1 KCNQ1, thallium flux FluxOR fluorescence; hits give high values; B-score at 10 µM; hit rate 0.35% among 310,000; AID 2648, 2010;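 active = fluorescence ratio B-score, a plate-corrected score, at least three library SD, with initial intensity B-score within 5 SD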
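assay system = KCNQ1-transfected CHO-K1 cells | medium = assay buffer with matched DMSO | probe or stimulus = depolarizing K+/Tl+ stimulus, K2SO4 and Tl2SO4 each 12.5 mM in 5x stock | dosing = single dose | incubation = dye 90 min, compound 20 min, room temperature | detection = kinetic FluxOR fluorescence, 10 s baseline plus 110 s post-stimulus | evaluation = ratio B score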
hERG rescue: hERG rescue from dofetilide block, primary screen, cell-based, CHO-hERG, FluxOR thallium flux, dofetilide IC70. dofetilide IC70 present. activation (rescue from dofetilide block), less the hit threshold, % at 10 µM. hit rate 0.51% among 310,000. AID 1511, 2009;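 active = activation above the mean of controls blocked by dofetilide plus 5 SD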;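 note: thallium influx through hERG after potassium depolarization seen as dye fluorescence rise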
KCNK9 block: KCNK9 potassium channel inhibitors, primary screen, HEK293 cells, thallium flux | FluxOR thallium flux fluorescence; hits give low values | B-score at 10 µM | hit rate 1.2% among 310,000 | AID 488922, 2010;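 active = ratio B-score over 3 SD below the library mean, with starting fluorescence within 5 SD of its mean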;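 note: negative B-score means less thallium flux so channel inhibition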
KCNQ1 block val: KCNQ1 potassium channel inhibitors, confirmation, cell-based, Tl flux, duplicate; KCNQ1 cell line, FluxOR thallium flux fluorescence; hit rate 93% among 1,600; inhibition, % at 10 µM; shares compounds with KCNQ1 block;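 active = primary screen active, with duplicate mean exceeding buffer control mean plus 3 SD of buffer wells, cut at about 28% in these data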;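 note: 0% = buffer control ratio and 100% = XE991 inhibitor control ratio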
CHO KCNQ1 ctr: thallium flux effects in parental CHO cells, counter-screen for KCNQ1 inhibitor project, cell-based, Tl flux. shares compounds with KCNQ1 block. parental CHO-K1, FluxOR thallium flux fluorescence ratio; hits give low values; zero means no signal rise above baseline. fluorescence ratio (Tl flux) at 10 µM. hit rate 21% among 1,600;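 active = mean of duplicate thallium-flux fluorescence ratios in parental host cells more than 5 SD below the buffer control mean, cut at about 0.38 in these data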;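 note: ratio is peak minus minimum fluorescence divided by baseline fluorescence; actives read low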
KCNQ1 APC inh: KCNQ1 channel inhibitors, confirmation, orthogonal assay, cell-based, automated electrophysiology; KCNQ1-CHO cells, automated patch clamp current; shares compounds with KCNQ1 block; hit rate 20% among 490; calls only at 10 µM; AID 624120, 2012;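 active = KCNQ1 current drop exceeding 3 SD of negative control wells, seen in both duplicate runs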;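 note: steady state current during a 2 s step from -80 to +40 mV; negative values mean current inhibition and positive values mean potentiation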
KCNQ2 spec: KCNQ2 channel inhibition, selectivity assay for KCNQ1 inhibitor project, cell-based. shares compounds with KCNQ1 block. inhibition, % at 10 µM. hit rate 71% among 1,600. KCNQ2 cells, FluxOR thallium flux fluorescence. AID 651746, 2012;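 active = mean percent inhibition of the KCNQ2 thallium signal more than 5 SD above the buffer-only control wells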;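 note: KCNQ2 expressed in CHO cells; 0% = buffer control wells and 100% = XE-991 inhibitor control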
KCNQ1 KCNE1 spec: KCNQ1/KCNE1 channel inhibition, selectivity assay for KCNQ1 inhibitor project, CHO-K1 cells, thallium flux, FluxOR; hit rate 77% among 1,600; shares compounds with KCNQ1 block; inhibition, % at 10 µM; AID 652147, 2013; FluxOR thallium flux fluorescence;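 active = mean percent inhibition of duplicate wells above the buffer-only control mean plus 3 SD of those controls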;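 note: 0% = buffer only wells and 100% = XE-991 inhibitor control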
* marks the source's active call; other numbers are inactive results; i = inactive; nt = no result shown; + = active, no number. This is a sample that favours compounds with a hit; in the whole collection about 3.7% have one here.

SMILES	KCNQ1 block	KCNK3 block	Kir21 inh	KCNQ1 act	hERG rescue	KCNK9 block	KCNQ1 block val	CHO KCNQ1 ctr	KCNQ2 spec	KCNQ1 KCNE1 spec	others
Cc1cccc(NC(=O)c2cc3n(n2)C(C(F)(F)F)CC(c2ccc4c(c2)OCO4)N3)c1 (stereo not given)	8*	i	3.01	i	-12.2	i	126.0*	0.395	104.3%*	94.5%*	KCNQ1 APC inh=i
COc1ccc(-c2csc3ncnc(N4CCN(S(=O)(=O)c5ccc(C(C)=O)cc5)CC4)c23)cc1	8*	i	-0.08	i	-11.7	i	67.0*	0.437	89.3%*	36.5%*
COc1cccc(COC(=O)c2c(C)nn(-c3ccccc3)c2Cl)c1OC	7*	i	0.17	i	-9.2	i	113.5*	0.421	116.0%*	99.0%*	KCNQ1 APC inh=i
COc1c(S(=O)(=O)N2CCN(C)CC2)ccc(Cl)c1Cl	7*	i	0.18	i	0.3	i	0.0	0.486	i	56.0%*
Cc1csc2ncnc(N3CCN(C(=S)Nc4ccc(C(F)(F)F)cc4)CC3)c12	10*	i	-1.29	i	-6.5	i	112.0*	0.471	74.0%*	93.5%*	KCNQ1 APC inh=i
Cc1cccc(NC(=S)NCCSc2ccc(Cl)cc2)c1	8*	i	-0.28	i	-17.2	i	82.0*	0.426	60.3%*	95.5%*
CNC(=O)C(=O)NCC1OCCN1S(=O)(=O)c1ccc(OC)c(OC)c1 (stereo not given)	i	i	-0.07	i	-2.9	i	nt	nt	nt	nt
Clc1ccc(-c2nc(N3CCCCC3)nc3ccccc23)cc1	8*	i	1.46	i	-6.8	i	132.5*	0.436	85.0%*	197.0%*	KCNQ1 APC inh=+
COc1ccc(-c2cc(-c3nnc(COC(=O)c4ccc(O)cc4)o3)c3ccccc3n2)cc1OC	9*	i	0.61	i	-21.7	i	104.5*	0.426	98.3%*	+	KCNQ1 APC inh=i
CCc1c(C#N)c(SCCC(=O)Nc2ccc(F)cc2)nc2c1C(=O)CC(C)(C)C2	12*	i	-0.18	i	-19.0	i	129.5*	0.379*	98.3%*	160.0%*
CC1=CC(=O)Nc2ccccc2S1	nt	i	nt	nt	nt	nt	nt	nt	nt	nt
COc1ccccc1-c1c(C)nn2c(N3CCCCCC3)cc(C)nc12	8*	i	0	i	-16.2	i	0.0	0.491	84.7%*	i
CNc1oc(Cc2cccc3ccccc23)nc1C#N	i	i	1	i	-12.9	i	nt	nt	nt	nt
O=C(COC(=O)CNC(=O)c1ccccc1Cl)Nc1cc(C(F)(F)F)ccc1Cl	nt	i	nt	nt	nt	nt	nt	nt	nt	nt
O=C(Nc1cccc([N+](=O)[O-])c1)C1CCN(C(=O)Cc2ccccc2)CC1	i	i	0.21	i	-13.2	i	nt	nt	nt	nt
CCOc1ccccc1N1CCN(S(=O)(=O)c2ccc3c4c(cccc24)C(=O)N3)CC1	7*	i	0.21	i	-7.4	i	69.0*	0.495	i	79.0%*
Oc1[nH]c2ccccc2c1N=Nc1ccccn1	nt	i	nt	nt	nt	nt	nt	nt	nt	nt
CC(=O)Nc1ccc(NC(=O)CN2CCN(c3cccc(C(F)(F)F)c3)CC2)cc1	i	i	-0.5	i	-8.3	i	nt	nt	nt	nt
Cn1ccnc1SCC(=O)Nc1cccc(C(F)(F)F)c1	i	i	-0.51	i	-3.1	i	nt	nt	nt	nt
CCN(CC)CCn1c(N)cc(=O)[nH]c1=O	i	i	-0.05	i	-7.0	i	nt	nt	nt	nt
CCc1c(C#N)c(SCCC(=O)Nc2cccc(OC)c2)nc2c1C(=O)CC(C)(C)C2	7*	i	-1	i	-17.3	i	108.0*	0.429	99.0%*	129.0%*	KCNQ1 APC inh=i
COC(=O)Cc1nc(Nc2ccccc2)sc1C	7*	i	-0.68	i	-12.3	i	47.0*	0.448	i	46.5%*
Cc1ccc(N(CC(=O)Nc2cc(Cl)ccc2Oc2ccccc2)S(C)(=O)=O)c(C)c1	i	i	0.92	i	-7.9	i	nt	nt	nt	nt
CCN(CC(O)c1cccc(O)c1)C(=O)C12CC3CC(CC(C3)C1)C2 (stereo not given)	6*	i	-3.2	i	-6.1	i	66.0*	0.446	77.3%*	43.0%*
Cc1cc(C(=O)NC2CC(C)(C)Cc3c2cnn3-c2cccc(F)c2)nn1C (stereo not given)	i	i	0.59	i	-9.5	i	nt	nt	nt	nt
SMILES	KCNQ1 block	KCNK3 block	Kir21 inh	KCNQ1 act	hERG rescue	KCNK9 block	KCNQ1 block val	CHO KCNQ1 ctr	KCNQ2 spec	KCNQ1 KCNE1 spec	others
COc1ccc(-c2csc3ncnc(N4CCN(c5ccccc5O)CC4)c23)cc1	8*	i	2.79	i	-9.3	i	0.0	0.41	110.3%*	i
O=[N+]([O-])c1ccc2[nH]c(=S)sc2c1	nt	i	nt	nt	nt	nt	nt	nt	nt	nt
CC(C)(CNC(=O)Cc1ccc(Cl)cc1Cl)N1CCCCC1	i	i	-0.32	i	-5.3	i	nt	nt	nt	nt
COc1ccccc1NS(=O)(=O)c1ccc(O)c(NC(=S)NCC2CCCO2)c1 (stereo not given)	i	i	3.34	i	-7.4	i	nt	nt	nt	nt
COc1ccc(-n2c(=O)c(CCC(=O)NCCc3ccccc3F)nc3ccccc32)cc1	nt	i	nt	nt	nt	nt	nt	nt	nt	nt
Cc1ccc(-c2csc(NC(=O)CN3CC(C)OC(C)C3)n2)cc1 (stereo not given)	i	i	0.41	i	-8.2	i	nt	nt	nt	nt
Cc1nnc(C)n1/N=C/c1cc(Br)ccc1O	i	i	1.28	i	-6.0	i	nt	nt	nt	nt

Compound activity deposited in PubChem BioAssay by Johns Hopkins Ion Channel Center.
